Data as given in article PMC3723589 (Channels, 2010).
“Also recorded” adds a separate entry of the source. Read-outs that look alike come from different tables or passages of the source.

Columns and labels:
BK single channels [1] = settings: symmetrical K+ solutions, cited from earlier work
[2] = target: T1, MC13 (Slo1(1-181):Slo3(171-1121)) (Mus musculus, UniProt O54982); type: cell-based; settings: cytosolic TEA, 0 Ca2+, pH 8.5
Slo1/BK-type channels = settings: read-out: extracellular TEA concentration for blockade (half block); cited from earlier work
mouse Slo1 K+ channels [3] = target: T2, mouse Slo1 K+ channels (Mus musculus, UniProt Q08460); test: Block of Slo1 currents, blocker applied extracellularly to outside-out patches; type: cell-based
BK single channels [4] = settings: symmetrical K+ solutions, cited from earlier work; remark: listed apart in the source
sperm = settings: TEA at 2.5–10 mM; cited from earlier work
Slo1-Y294V = Slo1-Y294V (Mus musculus, UniProt Q08460, Y359V); test: Block of Slo1-Y294V currents by extracellular CTX or TEA; type: cell-based; settings: TEA up to 10 mM
Method in brief: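 Excised outside-out patches at room temperature (~22–25°C), with blocker applied to the extracellular face by a multi-barrel local perfusion system, one barrel flowing at a time. The extracellular solution was (mM) 140 K-methanesulfonate, 20 KOH, 10 HEPES, 2 MgCl2, pH 7.0. The pipette (cytosolic) solution was 140 K-methanesulfonate, 20 KOH, 10 HEPES, with 10 μM Ca2+ for CTX tests.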

mouse Slo1 K+ channels [5] = target: T2, mouse Slo1 K+ channels; test: Block of Slo1 currents, blocker applied cytosolically to inside-out patches; type: cell-based; settings: cytosolic TEA, 300 μM Ca2+, pH 8.5
mouse Slo3 K+ channels = target: T3, mouse Slo3 K+ channels (Mus musculus, UniProt O54982); test: Block of Slo3 currents by extracellular blockers; type: cell-based
T3 sequence (O54982 171-1121 limits assumed): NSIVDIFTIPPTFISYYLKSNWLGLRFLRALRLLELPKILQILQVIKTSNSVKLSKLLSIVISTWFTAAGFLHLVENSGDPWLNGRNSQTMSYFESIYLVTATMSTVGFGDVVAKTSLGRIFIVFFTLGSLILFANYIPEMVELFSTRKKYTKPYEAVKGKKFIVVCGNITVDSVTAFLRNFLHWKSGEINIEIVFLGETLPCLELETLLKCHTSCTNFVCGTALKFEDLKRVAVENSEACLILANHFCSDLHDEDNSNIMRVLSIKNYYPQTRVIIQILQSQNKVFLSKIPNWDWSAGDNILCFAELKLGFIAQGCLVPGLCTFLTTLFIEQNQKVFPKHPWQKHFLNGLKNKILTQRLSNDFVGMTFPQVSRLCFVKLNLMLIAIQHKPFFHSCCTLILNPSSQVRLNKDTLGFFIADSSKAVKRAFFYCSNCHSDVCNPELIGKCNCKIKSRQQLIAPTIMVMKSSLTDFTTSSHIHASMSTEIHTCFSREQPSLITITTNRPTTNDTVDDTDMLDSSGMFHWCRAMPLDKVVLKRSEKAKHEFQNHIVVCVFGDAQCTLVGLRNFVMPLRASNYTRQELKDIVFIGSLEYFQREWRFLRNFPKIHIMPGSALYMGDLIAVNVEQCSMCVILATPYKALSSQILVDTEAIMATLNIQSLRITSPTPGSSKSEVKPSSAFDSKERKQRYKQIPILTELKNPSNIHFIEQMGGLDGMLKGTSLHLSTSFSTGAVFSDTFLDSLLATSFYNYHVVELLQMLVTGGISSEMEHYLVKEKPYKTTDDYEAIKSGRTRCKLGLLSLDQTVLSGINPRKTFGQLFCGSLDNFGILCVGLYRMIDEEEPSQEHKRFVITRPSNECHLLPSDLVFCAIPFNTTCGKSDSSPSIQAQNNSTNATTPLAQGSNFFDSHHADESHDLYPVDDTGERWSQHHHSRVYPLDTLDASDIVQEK

[6] = target: T1, MC13 (Slo1(1-181):Slo3(171-1121)); test: Block of MC13; type: cell-based; settings: TEA up to 10 mM
[7] = read-out: Kb, block by cytosolic TEA
[8] = read-out: Kbc, fit OB-CB (2a) 2 params

T2 sequence (Q08460 66-1209 limits assumed): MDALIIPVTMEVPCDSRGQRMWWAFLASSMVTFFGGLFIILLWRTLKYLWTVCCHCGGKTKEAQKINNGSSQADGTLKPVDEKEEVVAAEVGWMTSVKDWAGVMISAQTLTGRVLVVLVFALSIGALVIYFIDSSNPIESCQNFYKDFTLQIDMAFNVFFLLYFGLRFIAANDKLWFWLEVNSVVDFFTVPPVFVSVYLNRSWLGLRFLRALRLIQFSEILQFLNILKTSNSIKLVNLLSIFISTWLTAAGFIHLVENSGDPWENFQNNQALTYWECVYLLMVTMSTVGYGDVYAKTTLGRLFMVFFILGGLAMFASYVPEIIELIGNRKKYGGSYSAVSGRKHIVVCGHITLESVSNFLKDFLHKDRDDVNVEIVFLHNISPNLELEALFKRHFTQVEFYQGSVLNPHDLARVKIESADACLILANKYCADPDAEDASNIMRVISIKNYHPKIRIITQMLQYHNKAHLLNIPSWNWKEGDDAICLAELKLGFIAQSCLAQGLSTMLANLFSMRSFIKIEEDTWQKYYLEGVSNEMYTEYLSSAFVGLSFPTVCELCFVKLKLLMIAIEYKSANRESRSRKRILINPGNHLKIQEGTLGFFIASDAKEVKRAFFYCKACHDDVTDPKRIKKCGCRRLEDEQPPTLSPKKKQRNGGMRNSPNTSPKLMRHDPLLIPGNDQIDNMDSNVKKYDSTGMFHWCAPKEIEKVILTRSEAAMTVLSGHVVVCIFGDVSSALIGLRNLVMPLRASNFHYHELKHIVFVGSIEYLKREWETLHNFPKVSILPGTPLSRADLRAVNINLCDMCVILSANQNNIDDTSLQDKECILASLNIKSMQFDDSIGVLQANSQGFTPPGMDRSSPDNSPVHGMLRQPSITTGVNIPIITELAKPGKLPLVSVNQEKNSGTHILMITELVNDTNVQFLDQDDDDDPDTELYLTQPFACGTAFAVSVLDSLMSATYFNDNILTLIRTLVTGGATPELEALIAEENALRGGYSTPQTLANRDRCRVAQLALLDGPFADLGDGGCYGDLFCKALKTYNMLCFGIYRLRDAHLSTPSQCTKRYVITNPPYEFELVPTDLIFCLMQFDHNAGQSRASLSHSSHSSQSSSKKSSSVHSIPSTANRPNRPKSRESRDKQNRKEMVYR
T1 sequence (Q08460 66-246 partner, one chain of several): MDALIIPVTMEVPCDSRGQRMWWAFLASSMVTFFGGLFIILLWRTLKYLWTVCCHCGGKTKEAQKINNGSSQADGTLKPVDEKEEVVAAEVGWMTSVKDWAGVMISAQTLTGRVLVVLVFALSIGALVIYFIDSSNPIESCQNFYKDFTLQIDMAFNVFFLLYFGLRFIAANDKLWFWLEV
Chain of Slo1-Y294V (Q08460 66-1209 Y359V limits assumed): as the sequence (Q08460 66-1209 limits assumed) above, with Y294V counted along it

CC[N+](CC)(CC)CC [TEA, tetraethylammonium]
Kb (BK single channels [1]; [7]): 60000 µM
zδ (BK single channels [1]): 0.26 e
zc ([2]; fit OB-CB (2') 4 params (zo fixed 0)): 0.06 ± 0.20 e
zc ([2]; fit OB-CB (2a) 2 params): 0.05 ± 0.02 e
zo (z) ([2]; fit OB-CB (2a) 2 params): 0.05 ± 0.02 e
Kd ([2]; read-out: Kbc, fit OB-CB (2') zo = zc = 0 e): 2360 ± 420 µM
Kd [2, 8]: 2010 ± 290 µM
Kb ([2]; read-out: Kbo (Kb), fit OB-CB (2a) 2 params): 2010 ± 290 µM
Kd ([2]; read-out: Kbo, fit OB (1a) zo = 0 e): 330 ± 10 µM
Kd ([2]; read-out: Kbo, fit OB-CB (2') zo = zc = 0 e): 560 ± 60 µM
IC50 (Slo1/BK-type channels): 200 to 300 µM
block of Slo1 current (mouse Slo1 K+ channels [3]; 250 μM extracellular TEA, at 0 mV): about 50%
zo (mouse Slo1 K+ channels [3]; extracellular TEA, 300 μM Ca2+, pH 8.5, fit OB-CB (2') 4 params (zc fixed 0)): 0.23 ± 0.04 e
zc (voltage-dependence of closed state block) (mouse Slo1 K+ channels [3]; extracellular TEA, 300 μM Ca2+, pH 8.5, fit OB-CB (2a) 2 params): 0.23 ± 0.02 e
zo (voltage-dependence of open state block) (mouse Slo1 K+ channels [3]; extracellular TEA, pipette 300 μM Ca2+, pH 8.5, fit OB (1a) 2 params): 0.34 ± 0.02 e
Kd (mouse Slo1 K+ channels [3]; read-out: Kbc (affinity of blocker to closed state), extracellular TEA, 300 μM Ca2+, pH 8.5, fit OB-CB (2a) 2 params): 174 ± 8 µM
Kd (mouse Slo1 K+ channels [3]; read-out: Kbo (affinity of blocker to open state), extracellular TEA, pipette 300 μM Ca2+, pH 8.5, fit OB (1a) 2 params): 132 ± 6.9 µM
Kb (BK single channels [4]; [7]): 34700 µM
zδ (BK single channels [4]): 0.27 e
effects on sperm function (sperm): not produced
effect of extracellular TEA on Slo1-Y294V (Slo1-Y294V): lack of effect
zc (mouse Slo1 K+ channels [5]; fit OB-CB (2') 4 params): 0.57 ± 0.32 e
zo (mouse Slo1 K+ channels [5]; fit OB-CB (2') 4 params): 0.16 ± 0.20 e
zc (mouse Slo1 K+ channels [5]; fit OB-CB (2a) 2 params): 0.22 ± 0.02 e
zo (mouse Slo1 K+ channels [5]; fit OB-CB (2a) 2 params): 0.22 ± 0.02 e
zo (zδ) (mouse Slo1 K+ channels [5]; open channel block OB (1a) 2 params): 0.15 ± 0.02 e
Kd (mouse Slo1 K+ channels [5]; read-out: Kbc, fit OB-CB (2') 4 params): 61400 ± 34800 µM
Kd (mouse Slo1 K+ channels [5]; [8]): 73500 ± 4500 µM
Kd (mouse Slo1 K+ channels [5]; read-out: Kbo, fit OB-CB (2') 4 params): 78600 ± 22600 µM
Kd (mouse Slo1 K+ channels [5]; read-out: Kbo, fit OB-CB (2a) 2 params): 73500 ± 4500 µM
block of Slo3 (mouse Slo3 K+ channels): resistant to block
effect of extracellular TEA on MC13 [6]: only minor effects; also recorded: minimal effect
